Laboratory results as given in the M2OR odorant receptor database.

Columns and labels:
Settings in all cases: stereoisomer not certain
OR10G2 (Homo sapiens) = molecular target: T1, OR10G2 (Homo sapiens) (UniProt Q8NGC3)
T1 sequence (whole entry): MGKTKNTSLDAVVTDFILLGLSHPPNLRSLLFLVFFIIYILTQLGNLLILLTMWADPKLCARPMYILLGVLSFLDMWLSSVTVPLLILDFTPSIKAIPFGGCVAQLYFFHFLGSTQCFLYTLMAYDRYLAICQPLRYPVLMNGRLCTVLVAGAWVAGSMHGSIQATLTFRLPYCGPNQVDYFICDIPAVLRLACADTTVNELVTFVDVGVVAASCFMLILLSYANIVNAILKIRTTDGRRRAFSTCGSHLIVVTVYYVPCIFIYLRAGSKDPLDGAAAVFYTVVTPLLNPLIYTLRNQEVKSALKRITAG
Outline: (§1)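 Transient luciferase assays in mammalian cell lines were common, though methods varied by source. The values come from published papers and their supplementary material, with extra details from the original authors when needed. Responsive refers to a measured signal the original authors judged statistically different from baseline, and non-responsive (inactive) to the remainder.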

OR10G3 (Homo sapiens) = molecular target: T2, OR10G3 (Homo sapiens) (UniProt Q8NGC4)
T2 sequence (whole entry): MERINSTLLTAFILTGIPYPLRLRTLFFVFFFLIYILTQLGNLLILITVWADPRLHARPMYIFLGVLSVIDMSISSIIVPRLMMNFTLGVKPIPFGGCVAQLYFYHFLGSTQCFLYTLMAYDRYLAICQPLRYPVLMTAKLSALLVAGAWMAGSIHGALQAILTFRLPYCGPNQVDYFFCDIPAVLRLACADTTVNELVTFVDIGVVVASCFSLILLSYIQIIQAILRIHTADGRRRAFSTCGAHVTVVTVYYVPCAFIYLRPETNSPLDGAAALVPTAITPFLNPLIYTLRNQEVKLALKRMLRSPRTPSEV
Outline: as §1

OR10G4 (Homo sapiens) = molecular target: T3, OR10G4 (Homo sapiens) (UniProt Q8NGN3)
T3 sequence (whole entry): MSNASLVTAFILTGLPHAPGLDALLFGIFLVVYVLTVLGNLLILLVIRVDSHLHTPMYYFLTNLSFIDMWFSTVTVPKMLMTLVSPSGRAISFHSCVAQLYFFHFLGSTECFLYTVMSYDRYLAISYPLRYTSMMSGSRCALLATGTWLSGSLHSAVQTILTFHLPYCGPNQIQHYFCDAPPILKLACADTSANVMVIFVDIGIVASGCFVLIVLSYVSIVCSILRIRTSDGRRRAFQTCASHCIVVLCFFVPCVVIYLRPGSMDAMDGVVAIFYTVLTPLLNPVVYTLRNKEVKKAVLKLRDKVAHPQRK
Outline: as §1

OR10G6 (Homo sapiens) = molecular target: T4, OR10G6 (Homo sapiens) (UniProt Q8NH81)
T4 sequence (whole entry): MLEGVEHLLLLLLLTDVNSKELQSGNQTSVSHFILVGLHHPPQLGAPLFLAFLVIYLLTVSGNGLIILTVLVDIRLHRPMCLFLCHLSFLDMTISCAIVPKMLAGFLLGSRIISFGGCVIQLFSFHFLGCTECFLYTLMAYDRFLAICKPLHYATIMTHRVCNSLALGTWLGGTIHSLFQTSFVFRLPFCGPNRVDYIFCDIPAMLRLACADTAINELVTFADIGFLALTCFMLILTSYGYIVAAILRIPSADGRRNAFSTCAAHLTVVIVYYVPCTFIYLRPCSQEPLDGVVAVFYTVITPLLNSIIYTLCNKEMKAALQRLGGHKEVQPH
Outline: as §1

OR10G7 (Homo sapiens) = molecular target: T5, OR10G7 (Homo sapiens) (UniProt Q8NGN6)
T5 sequence (whole entry): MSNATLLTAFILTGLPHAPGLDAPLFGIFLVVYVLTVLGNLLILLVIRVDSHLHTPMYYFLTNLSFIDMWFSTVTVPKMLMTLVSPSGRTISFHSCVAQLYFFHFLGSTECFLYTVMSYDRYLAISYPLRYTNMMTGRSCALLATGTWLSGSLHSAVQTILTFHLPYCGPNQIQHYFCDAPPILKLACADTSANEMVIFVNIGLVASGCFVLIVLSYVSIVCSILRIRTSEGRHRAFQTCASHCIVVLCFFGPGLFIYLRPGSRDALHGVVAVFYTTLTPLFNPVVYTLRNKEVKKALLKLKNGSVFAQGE
Outline: as §1

OR10G8 (Homo sapiens) = molecular target: T6, OR10G8 (Homo sapiens) (UniProt Q8NGN5)
T6 sequence (whole entry): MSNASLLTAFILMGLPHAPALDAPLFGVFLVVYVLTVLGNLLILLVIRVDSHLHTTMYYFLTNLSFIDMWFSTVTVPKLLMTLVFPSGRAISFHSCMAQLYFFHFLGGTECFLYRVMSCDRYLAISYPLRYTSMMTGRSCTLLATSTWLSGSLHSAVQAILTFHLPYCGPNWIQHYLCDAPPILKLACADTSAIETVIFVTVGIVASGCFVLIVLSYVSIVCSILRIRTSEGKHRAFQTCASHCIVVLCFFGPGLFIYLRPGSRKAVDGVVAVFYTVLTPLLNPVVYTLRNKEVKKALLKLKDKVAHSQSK
Outline: as §1

OR10G9 (Homo sapiens) = molecular target: T7, OR10G9 (Homo sapiens) (UniProt Q8NGN4)
T7 sequence (whole entry): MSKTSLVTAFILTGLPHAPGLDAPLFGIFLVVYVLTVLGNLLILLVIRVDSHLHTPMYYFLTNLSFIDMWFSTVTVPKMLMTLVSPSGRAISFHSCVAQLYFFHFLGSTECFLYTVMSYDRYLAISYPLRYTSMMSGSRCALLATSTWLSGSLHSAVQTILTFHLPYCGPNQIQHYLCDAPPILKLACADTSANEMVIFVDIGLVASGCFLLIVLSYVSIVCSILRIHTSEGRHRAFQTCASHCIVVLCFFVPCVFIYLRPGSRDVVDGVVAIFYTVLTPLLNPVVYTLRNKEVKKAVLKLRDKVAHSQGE
Outline: as §1

OR10H1 (Homo sapiens) = molecular target: T8, OR10H1 (Homo sapiens) (UniProt Q9Y4A9)
T8 sequence (whole entry): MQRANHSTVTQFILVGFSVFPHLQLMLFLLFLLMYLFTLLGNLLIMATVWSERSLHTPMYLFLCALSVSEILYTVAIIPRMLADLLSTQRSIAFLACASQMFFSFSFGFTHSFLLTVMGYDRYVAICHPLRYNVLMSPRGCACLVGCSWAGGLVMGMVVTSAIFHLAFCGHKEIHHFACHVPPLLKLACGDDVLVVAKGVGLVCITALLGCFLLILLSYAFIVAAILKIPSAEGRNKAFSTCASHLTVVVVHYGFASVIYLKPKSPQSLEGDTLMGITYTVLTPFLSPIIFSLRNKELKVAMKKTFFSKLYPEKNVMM
Outline: as §1

OR10H2 (Homo sapiens) = molecular target: T9, OR10H2 (Homo sapiens) (UniProt O60403)
T9 sequence (whole entry): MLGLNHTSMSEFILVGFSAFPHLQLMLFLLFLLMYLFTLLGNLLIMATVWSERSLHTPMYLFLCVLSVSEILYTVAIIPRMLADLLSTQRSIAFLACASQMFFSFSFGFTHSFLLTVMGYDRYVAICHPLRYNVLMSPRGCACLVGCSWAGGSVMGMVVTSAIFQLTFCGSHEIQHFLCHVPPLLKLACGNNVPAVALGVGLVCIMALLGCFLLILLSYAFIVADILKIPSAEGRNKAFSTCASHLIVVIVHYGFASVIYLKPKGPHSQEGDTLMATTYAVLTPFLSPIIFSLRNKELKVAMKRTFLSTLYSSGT
Outline: as §1

OR10H3 (Homo sapiens) = molecular target: T10, OR10H3 (Homo sapiens) (UniProt O60404)
T10 sequence (whole entry): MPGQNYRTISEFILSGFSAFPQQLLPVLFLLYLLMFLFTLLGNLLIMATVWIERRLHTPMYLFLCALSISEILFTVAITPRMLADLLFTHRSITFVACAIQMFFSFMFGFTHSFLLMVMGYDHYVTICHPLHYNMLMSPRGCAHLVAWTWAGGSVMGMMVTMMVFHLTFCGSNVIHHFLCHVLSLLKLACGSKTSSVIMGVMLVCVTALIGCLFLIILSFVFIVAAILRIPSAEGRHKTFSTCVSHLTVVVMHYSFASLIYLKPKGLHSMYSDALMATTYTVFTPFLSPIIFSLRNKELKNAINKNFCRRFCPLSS
Outline: as §1

Measured: odorant receptor agonist call;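 also: active if original authors judged signal statistically different from baseline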

CC1=NC(C)C(C)S1 (stereo not given)
inactive: OR10G2 (Homo sapiens) | OR10G3 (Homo sapiens) | OR10G4 (Homo sapiens) | OR10G6 (Homo sapiens) | OR10G7 (Homo sapiens) | OR10G8 (Homo sapiens) | OR10G9 (Homo sapiens) | OR10H1 (Homo sapiens) | OR10H2 (Homo sapiens) | OR10H3 (Homo sapiens)
